Values belong to the compound of their own block, whether it stands above or below them. Calls of active or inactive are those of the source.
What was measured:
[1] = (§1) Half life in rat at 1.0 mg/kg, iv or 2 mg/kg, po; format: ADME, organism-based; conditions: in vivo
Method in brief: (§2)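 PK: iv 1.0 mpk in DMSO/Tween-80/water (5:10:85) for rats, EtOH/PEG400/water (10:40:50) for dogs and monkeys; oral 2 mpk in 0.5% methylcellulose for rats and dogs.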

[2] = Clearance in rat at 1.0 mg/kg, iv or 2 mg/kg, po; format: ADME, organism-based; conditions: in vivo; method in brief: as §2
[3] = (§3) Volume of distribution in rat at 1.0 mg/kg, iv or 2 mg/kg, po; format: ADME, organism-based; conditions: in vivo; method in brief: as §2
[4] = (§4) Bioavailability in rat at 1.0 mg/kg, iv or 2 mg/kg, po; format: ADME, organism-based; conditions: in vivo; method in brief: as §2
[5] = organism: Canis lupus familiaris; assay: (§5) Agonist activity at dog nicotinic acid receptor by [35S]GTPgammaS binding assay; format: functional
Method in brief: (§6)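 [35S]GTPγS exchange functional assay on membranes from cells expressing the dog NA receptor; full agonism judged relative to NA; EC50 determined.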

[6] = molecular target: Hydroxycarboxylic acid receptor 1 (Homo sapiens) (UniProt Q9BXC0); assay: Binding affinity to GPR81
Sequence of Hydroxycarboxylic acid receptor 1 (Homo sapiens) (Q9BXC0 whole entry): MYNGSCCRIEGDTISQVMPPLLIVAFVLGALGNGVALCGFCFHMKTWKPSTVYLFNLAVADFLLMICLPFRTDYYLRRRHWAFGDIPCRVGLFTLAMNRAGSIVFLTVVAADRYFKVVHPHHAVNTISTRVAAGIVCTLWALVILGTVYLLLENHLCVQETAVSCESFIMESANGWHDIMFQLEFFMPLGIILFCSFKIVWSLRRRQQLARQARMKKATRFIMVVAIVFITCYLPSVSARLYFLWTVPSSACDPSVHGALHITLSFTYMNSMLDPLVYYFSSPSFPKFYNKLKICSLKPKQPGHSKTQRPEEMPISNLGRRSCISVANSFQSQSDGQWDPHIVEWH

[7] = molecular target: Hydroxycarboxylic acid receptor 3 (Homo sapiens) (UniProt P49019); assay: Binding affinity to GPR109B
Sequence of Hydroxycarboxylic acid receptor 3 (Homo sapiens) (P49019 whole entry): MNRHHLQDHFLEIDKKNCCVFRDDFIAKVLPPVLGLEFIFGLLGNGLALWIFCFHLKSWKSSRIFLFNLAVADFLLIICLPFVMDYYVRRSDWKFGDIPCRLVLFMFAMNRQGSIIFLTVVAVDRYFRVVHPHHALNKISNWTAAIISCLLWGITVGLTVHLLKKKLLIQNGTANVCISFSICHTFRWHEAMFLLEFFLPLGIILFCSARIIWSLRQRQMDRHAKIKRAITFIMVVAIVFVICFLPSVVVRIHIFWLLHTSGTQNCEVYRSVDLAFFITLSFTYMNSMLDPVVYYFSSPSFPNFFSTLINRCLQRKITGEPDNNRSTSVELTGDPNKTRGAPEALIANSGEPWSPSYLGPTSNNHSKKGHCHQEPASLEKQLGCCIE

[8] = Volume of distribution in mouse at 1.0 mg/kg, iv or 2 mg/kg, po; format: ADME, organism-based; conditions: in vivo
[9] = Bioavailability in dog at 1.0 mg/kg, iv or 2 mg/kg, po; format: ADME, organism-based, Canis lupus familiaris; conditions: in vivo; method in brief: as §2
[10] = as §5; format: functional, Canis lupus familiaris; method in brief: as §6
[11] = Bioavailability in rhesus monkey at 1.0 mg/kg, iv or 2 mg/kg, po; format: ADME, organism-based, Macaca mulatta; conditions: in vivo; method in brief: as §2
[12] = Toxicity in po dosed dog assessed as Cmax at which threshold dose of vasodilation occurs in ears by spectrocolorimetry; format: organism-based, Canis lupus familiaris; conditions: in vivo, read-out: Activity
Method in brief: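 Oral dosing in conscious dogs; Cmax(TDV) = average maximal blood compound level at the threshold dose for vasodilation, which was assessed by ear spectrocolorimetry.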

[13] = Half life in rhesus monkey at 1.0 mg/kg, iv or 2 mg/kg, po; format: ADME, organism-based, Macaca mulatta; conditions: in vivo; method in brief: as §2
[14] = Clearance in rhesus monkey at 1.0 mg/kg, iv or 2 mg/kg, po; format: ADME, organism-based, Macaca mulatta; conditions: in vivo; method in brief: as §2
[15] = Half life in mouse at 1.0 mg/kg, iv or 2 mg/kg, po; format: ADME, organism-based; conditions: in vivo
[16] = test system: Rattus norvegicus; assay: Toxicity in rat assessed as induction of induction of flushing-mediated vasodilation in ears at 100 mg/kg, sc by laser doppler flowmetry; format: functional, organism-based; set-up: dose 100 mg/kg
Method in brief: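 Anesthetized rats dosed subcutaneously in a dose-ranging study; ear blood perfusion monitored by laser Doppler flowmetry; n ≥ 5 per group.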

[17] = test system: Canis familiaris; assay: Antilipolytic activity in po dosed dog assessed as drug concentration causing maximum reduction plasma free fatty acids levels; format: functional, Canis lupus familiaris
Method in brief: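 Dose-based dog measure: dose producing maximal plasma FFA suppression after oral dosing in fasted conscious dogs, read from oral dose-ranging FFA data.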

[18] = test system: Rattus norvegicus; assay: Toxicity in rat assessed as induction of flushing-mediated vasodilation in ears at 100 mg/kg, sc by laser doppler flowmetry; conditions: in vivo
[19] = Volume of distribution in dog at 1.0 mg/kg, iv or 2 mg/kg, po; format: ADME, organism-based, Canis lupus familiaris; conditions: in vivo; method in brief: as §2
[20] = test system: Canis familiaris; assay: Antilipolytic activity in po dosed dog assessed as reduction plasma free fatty acids levels; conditions: Canis lupus familiaris
[21] = molecular target: Cytochrome P450 2C9 (Homo sapiens, UniProt P11712); assay: Inhibition of CYP2C9; format: ADME
Sequence of Cytochrome P450 2C9 (P11712 whole entry): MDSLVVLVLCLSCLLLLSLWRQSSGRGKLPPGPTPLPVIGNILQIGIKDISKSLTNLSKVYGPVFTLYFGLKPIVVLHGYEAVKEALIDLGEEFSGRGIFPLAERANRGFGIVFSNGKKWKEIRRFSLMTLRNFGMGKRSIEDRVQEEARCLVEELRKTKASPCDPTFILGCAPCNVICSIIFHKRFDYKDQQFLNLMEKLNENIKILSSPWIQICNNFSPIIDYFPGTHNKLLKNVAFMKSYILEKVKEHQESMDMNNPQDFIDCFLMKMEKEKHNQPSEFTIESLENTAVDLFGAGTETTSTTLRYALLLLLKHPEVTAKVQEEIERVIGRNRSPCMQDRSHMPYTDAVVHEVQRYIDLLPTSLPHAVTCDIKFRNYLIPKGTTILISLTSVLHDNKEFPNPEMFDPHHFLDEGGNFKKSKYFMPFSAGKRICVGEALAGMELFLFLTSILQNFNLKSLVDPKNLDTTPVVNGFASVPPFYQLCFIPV

[22] = test system: Rattus norvegicus; assay: Toxicity in ip dosed rat assessed as induction of induction of flushing-mediated vasodilation in ears by laser doppler flowmetry; format: functional
[23] = Clearance in dog at 1.0 mg/kg, iv or 2 mg/kg, po; format: ADME, organism-based, Canis lupus familiaris; conditions: in vivo; method in brief: as §2
[24] = test system: Rattus norvegicus; assay: Antilipolytic activity in po dosed rat assessed as reduction plasma free fatty acids levels
[25] = Half life in dog at 1.0 mg/kg, iv or 2 mg/kg, po; format: ADME, organism-based, Canis lupus familiaris; conditions: in vivo; method in brief: as §2
[26] = Volume of distribution in rhesus monkey at 1.0 mg/kg, iv or 2 mg/kg, po; format: ADME, organism-based, Macaca mulatta; conditions: in vivo; method in brief: as §2
[27] = test system: Rattus norvegicus; assay: Toxicity in rat assessed as flushing-mediated vasodilation at 100 mg/kg, ip by laser doppler flowmetry; format: functional, organism-based; set-up: dose 100 mg/kg
[28] = test system: Rattus norvegicus; assay: Antilipolytic activity in rat assessed as reduction plasma free fatty acids levels at 100 mg/kg, po; format: functional; set-up: scale not given: the % may be the effect or the level left
Method in brief: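 Conscious rats dosed orally, dose range 1–100 mpk; plasma FFA measured over 4 h and expressed relative to t = 0 level; n ≥ 5 per group.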

[29] = molecular target: Cytochrome P450 2D6 (Homo sapiens, UniProt P10635); assay: Inhibition of CYP2D6; format: ADME
Sequence of Cytochrome P450 2D6 (P10635 whole entry): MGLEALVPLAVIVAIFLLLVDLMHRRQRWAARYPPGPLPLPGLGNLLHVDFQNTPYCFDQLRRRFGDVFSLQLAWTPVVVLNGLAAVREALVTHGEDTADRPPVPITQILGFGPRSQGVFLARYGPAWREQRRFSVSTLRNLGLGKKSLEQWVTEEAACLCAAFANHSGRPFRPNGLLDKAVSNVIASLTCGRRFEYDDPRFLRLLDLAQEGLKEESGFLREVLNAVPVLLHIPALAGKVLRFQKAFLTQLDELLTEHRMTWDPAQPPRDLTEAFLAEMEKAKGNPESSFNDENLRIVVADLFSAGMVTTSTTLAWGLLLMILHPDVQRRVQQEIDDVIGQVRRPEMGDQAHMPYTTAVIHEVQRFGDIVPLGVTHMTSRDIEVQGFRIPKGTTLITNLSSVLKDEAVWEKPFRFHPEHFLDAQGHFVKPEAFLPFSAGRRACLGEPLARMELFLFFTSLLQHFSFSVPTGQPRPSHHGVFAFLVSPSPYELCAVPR
Method in brief: (§7)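 CYP2C8, 2D6 and 3A4 inhibition measured as IC50.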

[30] = Clearance in mouse at 1.0 mg/kg, iv or 2 mg/kg, po; format: ADME, organism-based; conditions: in vivo
[31] = molecular target: T1, Cytochrome P450 2C8 (Homo sapiens, UniProt P10632); assay: Inhibition of CYP2C8; format: ADME; method in brief: as §7
T1 sequence (P10632 whole entry): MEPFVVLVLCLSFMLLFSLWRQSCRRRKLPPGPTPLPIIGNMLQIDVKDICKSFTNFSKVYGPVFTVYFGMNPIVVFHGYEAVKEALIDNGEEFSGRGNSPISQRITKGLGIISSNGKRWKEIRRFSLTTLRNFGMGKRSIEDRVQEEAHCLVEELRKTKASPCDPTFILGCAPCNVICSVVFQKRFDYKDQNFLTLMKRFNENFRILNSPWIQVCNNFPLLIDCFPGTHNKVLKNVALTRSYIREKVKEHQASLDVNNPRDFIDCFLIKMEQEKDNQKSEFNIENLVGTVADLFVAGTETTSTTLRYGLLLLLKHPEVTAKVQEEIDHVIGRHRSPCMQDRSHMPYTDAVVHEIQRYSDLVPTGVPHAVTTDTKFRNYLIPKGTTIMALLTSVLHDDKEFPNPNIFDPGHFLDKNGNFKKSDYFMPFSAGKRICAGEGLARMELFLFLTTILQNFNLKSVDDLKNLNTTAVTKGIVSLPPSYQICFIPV

[32] = Drug level in wild-type C57BL/6 mouse blood at 100 mg/kg, po after 15 mins; format: ADME, organism-based; set-up: dose 100 mg/kg, route oral
Method in brief: (§8)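 Fed wild-type or NA receptor null mice on C57Bl/6 background dosed orally at 100 mpk; blood drawn 15 min postdose for plasma FFA and compound blood level; n = 8/group.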

[33] = test system: Canis familiaris; assay: Toxicity in po dosed dog assessed as threshold dose at which induction of flushing-mediated-vasodilation occurs in ears by spectrocolorimetry; format: functional, Canis lupus familiaris
Method in brief: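 Conscious dogs dosed orally; flushing scored by ear spectrocolorimetry plus vocal and physical agitation; threshold dose = dose causing vasodilation in a subset of animals.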

[34] = test system: Canis familiaris; assay: Antilipolytic activity in dog assessed as reduction plasma free fatty acids levels at 100 mg/kg, po; format: functional, Canis lupus familiaris; set-up: scale not given: the % may be the effect or the level left
Method in brief: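 Fasted conscious dogs dosed orally; plasma FFA followed over time relative to baseline; n = 3-7 per group.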

[35] = test system: Mus musculus; assay: Antilipolytic activity in wild-type C57BL/6 mouse assessed as reduction plasma free fatty acids levels at 100 mg/kg, po after 15 mins; format: functional; set-up: scale not given: the % may be the effect or the level left; method in brief: as §8
[36] = test system: Mus musculus; assay: Antilipolytic activity in NA-receptor null C57BL/6 mouse assessed as reduction plasma free fatty acids levels at 100 mg/kg, po after 15 mins; format: functional, organism-based; set-up: dose 100 mg/kg; method in brief: as §8
[37] = test system: Rattus norvegicus; assay: Plasma concentration in rat at 100 mg/kg, ip; format: ADME, organism-based; set-up: dose 100 mg/kg, route intraperitoneal; conditions: in vivo
[38] = Bioavailability in mouse at 1.0 mg/kg, iv or 2 mg/kg, po; format: ADME, organism-based; conditions: in vivo
[39] = Drug level in NA-receptor null C57BL/6 mouse blood at 100 mg/kg, po after 15 mins; format: ADME, organism-based; set-up: dose 100 mg/kg, route oral; method in brief: as §8
[40] = test system: Rattus norvegicus; assay: as §1; format: ADME, organism-based; conditions: in vivo; method in brief: as §2
[41] = test system: Rattus norvegicus; assay: as §3; format: ADME, organism-based; conditions: in vivo; method in brief: as §2
[42] = test system: Rattus norvegicus; assay: as §4; format: ADME, organism-based; conditions: in vivo; method in brief: as §2

- half-life [1]: 3.6 h
- clearance [2]: 1.1 mL/min/kg
- Vd [3]: 0.21 L/kg
- bioavailability [4]: 19%
Compound: CC(Cc1nc(-c2ccc(O)cn2)no1)C(=O)NC1=C(C(=O)O)CCCC1 (single isomer, unassigned) [listing 1 of 2 here]

- Activity [5]: Active
- Activity [6]: inactive
- Activity [7]: inactive
Compound: CC(Cc1nc(-c2ccc(O)cn2)no1)C(=O)NC1=C(C(=O)O)CCCC1 (single isomer, unassigned) [listing 2 of 2 here]

- Activity [5]: Active
- Activity [6]: inactive
- Activity [7]: inactive
Compound: CC(Cc1nc(-c2ccc(O)cn2)no1)C(=O)NC1=C(C(=O)O)CCCC1 (single isomer, unassigned; enantiomer B) [listing 1 of 2 here]

- Vd [8]: 0.2 L/kg
- bioavailability [9]: 90%
- EC50 [10]: 1.3 µM
- bioavailability [11]: 14%
- half-life [13]: 4.9 h
- clearance [14]: 0.4 mL/min/kg
- half-life [15]: 6.4 h
- half-life [1]: 4.3 h
- Vd [19]: 0.27 L/kg
- EC50 [20]: 16.5 µM
- IC50 [21]: 39 µM
- clearance [23]: 1.8 mL/min/kg
- EC50 [24]: 67 µM
- half-life [25]: 7.6 h
- Vd [26]: 0.08 L/kg
- clearance [2]: 0.4 mL/min/kg
- Vd [3]: 0.15 L/kg
- IC50 [29]: > 100 µM
- bioavailability [4]: 24%
- Activity [6]: inactive
- clearance [30]: 1.3 mL/min/kg
- IC50 [31]: > 100 µM
- concentration at 0.25 h [32]: 229 µM
- Activity [7]: inactive
- concentration [37]: 555 µM
- bioavailability [38]: 45%
- concentration at 0.25 h [39]: 148 µM
Compound: CC(C)(Cc1nc(-c2ccc(O)cn2)no1)C(=O)NC1=C(C(=O)O)CCCC1
- Cmax [12]: 182 µM
- Activity [16]: Toxic
- Activity [17]: 10 mg/kg
- Activity [18]: Toxic
- Activity [22]: 560 µM
- Activity [27]: Toxic
- Activity [28]: 85%
- Activity [33]: 100 mg/kg
- Activity [34]: 85%
- Activity [35]: 36%
- Activity [36]: inactive

- EC50 [20]: 2.7 µM
- EC50 [24]: 2.2 µM
Compound: O=C(O)c1cccnc1 [NIACIN]
- Cmax [12]: 14.6 µM
- Activity [17]: 6 mg/kg
- Activity [22]: 9.4 µM
- Activity [33]: 3 mg/kg
- Activity [35]: 43%
- Activity [36]: inactive

- bioavailability [9]: 33%
- Activity [5]: Active
- half-life [1]: 2 h
- Vd [19]: 0.18 L/kg
- clearance [23]: 1.3 mL/min/kg
- half-life [25]: 2.1 h
- clearance [2]: 2 mL/min/kg
- Vd [3]: 0.11 L/kg
- bioavailability [4]: 22%
- Activity [6]: inactive
- Activity [7]: inactive
Compound: O=C(CCc1nc(-c2ccc(O)cn2)no1)NC1=C(C(=O)O)CCCC1

- Activity [5]: Active
- Activity [6]: inactive
- Activity [7]: inactive
Compound: O=C(CCc1nc(-c2ccc(O)cn2)no1)Nc1ccccc1C(=O)O

- t1/2 [40]: 4.1 h
- Vd [41]: 0.25 L/kg
- F [42]: 23%
Compound: CC(Cc1nc(-c2ccc(O)cn2)no1)C(=O)NC1=C(C(=O)O)CCCC1 (single isomer, unassigned; enantiomer B) [listing 2 of 2 here]

Reference: ChEMBL document CHEMBL1155429, “Discovery of a biaryl cyclohexene carboxylic acid (MK-6892): a potent and selective high affinity niacin receptor full agonist with reduced flushing profiles in animals as a preclinical candidate” (J Med Chem, 2010)
